Assay results from different studies.
Compare with care: the assays were run in different laboratories.
MME: Neprilysin (MME, Homo sapiens, UniProt P08473)
LATS2: Serine/threonine-protein kinase LATS2 (LATS2, Homo sapiens, UniProt Q9NRM7)

SMILES	target	test	conditions	endpoint	result
Cc1sc2c(c1C)C(c1ccc(Cl)cc1)=N[C@@H](CC(=O)OC(C)(C)C)c1nnc(C)n1-2	Stimulator of interferon genes protein (STING1, Homo sapiens, UniProt Q86WV6, H232R)	thermal stability, DSF	200 µM	ΔTm	-1.58 °C
Nc1ncc(-c2nc(N3CCOCC3)nc(N3CCOCC3)n2)c(C(F)F)n1	Citron Rho-interacting kinase (CIT, Homo sapiens, UniProt O14578)	binding, competition with immobilised ligand	10 µM	remaining binding	91%
C#Cc1n[nH]c2c(-c3cn([C@@H](C)c4ccccn4)c(=O)[nH]c3=O)cc(F)cc12	Tyrosine-protein kinase JAK2 (JAK2, Homo sapiens, UniProt O60674)	enzyme activity, inhibitor	0.1 µM	inhibition	-1%
c1ccc(C(NCCNC(c2ccccc2)c2ccccc2)c2ccccc2)cc1	MME	enzyme activity, inhibitor	10 µM	inhibition	8%
COc1cc(Nc2ncc(F)c(Nc3ccc4c(n3)NC(=O)C(C)(C)O4)n2)cc(OC)c1OC	LATS2	binding, competition with immobilised ligand	10 µM	inhibition	100%
COc1ncccc1-c1cnn2ccc(N3CCN(C(=O)OC(C)C)CC3)nc12	Phosphatidylinositol 5-phosphate 4-kinase type-2 gamma (PIP4K2C, Homo sapiens, UniProt Q8TBX8)	binding, competition with immobilised ligand	1 µM	remaining binding	9.5%
C[C@H](C(=O)N[C@H]1COc2ccccc2[C@@H]1S(C)(=O)=O)c1ccc(F)cc1	MME	enzyme activity, inhibitor	10 µM	inhibition	-1%
Cc1ncc(C)n2nc(/C=C/c3nc(N4CCCC4)cc(N4CCOCC4)n3)nc12	MME	enzyme activity, inhibitor	10 µM	inhibition	-13%
COCc1c(-c2cc3cc(C)cc(OC)c3s2)c2c(N)ncnn2c1CN1CCNC(=O)C1	Nitric oxide synthase, inducible (Nos2, Mus musculus, UniProt P29477)	enzyme activity, inhibitor	10 µM	inhibition	17%
CCN(CC)CCCC[C@H](NC(=O)[C@H](CC(C)C)NC(=O)[C@H](C)NC(=O)[C@H](Cc1ccccc1)NC(=O)c1ccc(C(C)(C)C)cc1)C(=O)N[C@@H](CO)C(=O)OC	Histone-lysine N-methyltransferase ASH1L (ASH1L, Homo sapiens, UniProt Q9NR48)	thermal stability, DSF	25 µM	ΔTm	-0.39 °C
Cc1nn(C)cc1-c1nc2c(N3CCN(Cc4ccc(Cl)cc4)CC3)c(Cl)cnc2[nH]1	LATS2	binding, competition with immobilised ligand	1 µM	remaining binding	77%
